In test [1] the test system is Plasmodium berghei. Briefly: Antiplasmodial activity against Plasmodium berghei CTRPp expressing GFP assessed as inhibition of early sporogonic stages development at 50 ug/ml after 24 hrs by fluorescence microscopy.
The test system of a further test is HaCaT. The test is described as follows: Cytotoxicity against human HaCaT cells. In kind it is cell-based.
In test [2] the test system is Plasmodium berghei. The test is described as follows: Antiplasmodial activity against Plasmodium berghei CTRPp expressing GFP assessed as decrease in capacity of zygote to undergo ookinete maturation after 24 hrs by Zeiss fluorescence microscopy. In kind it is functional, organism-based. In short, it runs like this:
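Mice were primed with phenylhydrazine 120 mg/kg ip and infected ip with 10^7 P. berghei CTRPp.GFP RBCs. Day-4 blood with >3 exflagellation centres/1000 RBCs went into pH 7.4 RPMI 1640 (100 μM xanthurenic acid, 20% FBS) with compound over a dose range. Incubation was 19 °C, 24 h. GFP zygotes and ookinetes were counted by fluorescence microscopy, with inhibition calculated against 0.1% DMSO. Wells were in triplicate, and experiments were run at least twice.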

A further test concerns A-375. Briefly: Cytotoxicity against human A375 cells. Type of test: cell-based.
The subject of test [3] is Plasmodium berghei. Briefly: Antiplasmodial activity against Plasmodium berghei CTRPp expressing GFP assessed as inhibition of early sporogonic stages development after 24 hrs by fluorescence microscopy.

By inhibition is commonly meant the change of the read-out against control, counted positive when it falls. In general, IC50 refers to the concentration at which inhibition is half-maximal.

Some results are limits rather than exact numbers.

Regarding `C/C=C(/C)C(=O)O[C@]1(C)C(=O)O[C@H]2C[C@]3(C)O[C@H]3CC/C(C)=C/[C@H](OC(=O)[C@@]3(C)O[C@H]3C)[C@@H]21`, in the test on Plasmodium berghei [1], the inhibition at 50 µg/mL lay within 22 to 35%.
As for `C/C=C(/C)C(=O)O[C@@H]1[C@H]2[C@H](C/C(C)=C/CC[C@]3(C)O[C@@H]13)OC(=O)[C@@]2(C)O`, in the test with Plasmodium berghei [1], the inhibition at 50 µg/mL was in the range of 22 to 35%.
`C=C1C[C@H](OC(=O)/C(C)=C\C)[C@H]2[C@H](/C=C(\C)CC[C@@H]1O)OC(=O)[C@@]2(C)O`: the inhibition at 50 µg/mL in the test on Plasmodium berghei [1] was 22 to 35%.
Regarding `C/C=C(/C)C(=O)O[C@]1(C)C(=O)O[C@H]2C/C(C)=C/CC/C(C)=C/[C@H](OC(=O)[C@@]3(C)O[C@H]3C)[C@@H]21`, the IC50 was over 100 µM in the test with HaCaT, 48.4 µM with Plasmodium berghei [2], over 100 µM in the test on A-375 and 82.3 µM in the test on Plasmodium berghei [3]. Moreover, in the test with Plasmodium berghei [1], the inhibition at 50 µg/mL was determined as 92%.
For the compound `C/C=C(/C)C(=O)O[C@]1(C)C(=O)O[C@H]2C/C(C)=C/CC[C@]3(C)O[C@H]3[C@H](OC(=O)[C@@]3(C)O[C@H]3C)[C@@H]21`, the inhibition at 50 µg/mL in the test with Plasmodium berghei [1] fell in the range of 22 to 35%.
Still for that read-out and setting: to `C/C=C(/C)C(=O)O[C@H]1/C=C(\C)CC[C@@H]2O[C@@]2(C)C[C@@H]2OC(=O)[C@@](C)(O)[C@@H]12` belongs 22 to 35%; to `C=C1C[C@@H]2OC(=O)[C@@](C)(O)[C@H]2[C@@H](OC(=O)/C(C)=C\C)[C@@H]2O[C@@]2(C)CC[C@H]1OO`, 22 to 35%.
Consider `C=C[C@@]12COC(=O)C(=C)[C@@H]1[C@@H](O)[C@H](C(=C)C(=O)OC)[C@@H](OC(=O)C(=C)CO)C2` [VERNODALOL], for which the IC50 in the test on Plasmodium berghei [3] was 19 µM.
